According to the EternaBench riboswitch data:

System: MS2 coat protein
Assay: apparent Kd, MS2 coat protein; higher = weaker binding; RNA-MaP array; FMN 200 µM where present
In short: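 The titrant was SNAP-549-labelled MS2 coat protein, run from 0.7 or 1.5 nM in doubling steps to 3 µM. It was applied to designs transcribed by stalled E. coli RNA polymerase on Illumina sequencing-chip clusters, without ligand first and then with constant ligand, in 100 mM Tris-HCl pH 7.5, 80 mM KCl, 4 mM MgCl2, BSA, DTT, yeast tRNA and Tween-20. The apparent Kd is the median of filtered per-cluster binding-curve fits, with green signal normalised to red-channel RNA signal and control-cluster median Fmax.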

[1] = designed as: OFF switch for flavin mononucleotide, no ligand
[2] = ligand present: flavin mononucleotide, designed as: OFF switch for flavin mononucleotide
[3] = designed as: ON switch for flavin mononucleotide, no ligand
[4] = ligand present: flavin mononucleotide, designed as: ON switch for flavin mononucleotide

| Sequence | apparent Kd [1] | apparent Kd [2] | apparent Kd [3] | apparent Kd [4] |
| --- | --- | --- | --- | --- |
| UGAUCGAGAGAUCUUAGAUUCUGGUAGGAUAUACAUUAUGAAAAUUUUACAUGAGGAUCACCCAUGUAGAAGGACUAGAGUCUA | 5.44 nM | 6.33 nM | – | – |
| UGAUCGAGAGAUCUUAGAUUCUGGUAGGAUAUACAUUAUGUAUUAUAUACAUGAGGAUCACCCAUGUAGAAGGACUAGAGUCUA | 6.7 nM | 11.8 nM | – | – |
| UGAUCGAGAGAUCUUAGAUUCUGGUAGGAUAUACAUUAUGUUUGAUAUACAUGAGGAUCACCCAUGUAGAAGGACUAGAGUCUA | 7.34 nM | 15.9 nM | – | – |
| UGAUCUAUGUAGAAGGCCCAUAUCUGUAUUUAGGGAGGAUAUACAUGAGGAUCACCCAUGUGUAGAGCUGGUGGACUGGUCAGC | 87.8 nM | 183 nM | – | – |
| UGAUCUUGUGUUAGGAUAUGCUGGUUUUUUUUUCAGCAGAAGGGACAUGAGGAUCACCCAUGUUCUCUCUUUUU | 12.8 nM | 17.3 nM | – | – |
| UGAUCUUUUGUUAGGAUAUGCUGGGUUUUUUCUCAGCAGAAGGGACAUGAGGAUCACCCAUGUUUUGUCAUAAA | 18.9 nM | 47.6 nM | – | – |
| UGAUUGAGAUUGUAGGAUAUUGGAAAAGCCACAUGAGGAUCACCCAUGUCAAAAAAAAAAAAAAACAAGAAGGGCGGUUUUAGUUA | – | – | 72.9 nM | 61.8 nM |
| UGCAGCGUGCACAUGAGGAUCACCCAUGUGCCAGUGAACGCACAGGAUAUGCAAUCGUACGGCUAGCAGAAGGGUGGGUCUCAC | – | – | 7.65 nM | 6.45 nM |
| UGCGACCUAGGAUAUACAUGAGGAUCACCCAUGUGAUUCGGUGGCGCGAUCCUUGAAAGUAGAAGGAGGAGCAA | 40.1 nM | 35.3 nM | – | – |
| UGCGGAAGAGGAUAUACGUAGAAAUAGAUUCAUGUAAAACUACAUGAGGAUCACCCAUGUAGAAGGCUUUCGCU | 24.8 nM | 232 nM | – | – |
| UGCGGAAUCACAGGAUAUGCGGGAAGAACGAUACCGUACAUGAGGAUCACCCAUGUGGCGGCAAAGCAGAAGGGUGGUUCUCGC | – | – | 8.42 nM | 5.79 nM |
| UGCGGAUAUCGAGGAUAUGCGACGGGUUCUCACAUGAGGAUCACCCAUGUCCGCGGGCCUCAAAAGCAGAAGGCGAGUUCGGUU | – | – | 376 nM | 10.6 nM |
| UGGAAGGUAUGAGGAUAUGCAUGCGAAACGCAUGCAGAAGGCAUGUCAAUAGACAUGAGGAUCACCCAUGUAUUAUCCUUCCAA | – | – | 455 nM | 41.7 nM |
| UGGAGGUCAGGAUAUGCAUGGCGGGACUUGCGUCGUGGCGUGCAGAAGGGACAUGAGGAUCACCCAUGUGGAGG | 124 nM | 121 nM | – | – |
| UGGCCGGAGACAGGAUAUGUGACUGCAUAGUGCACAGAAGGGUCUACAUGAGGAUCACCCAUGUCACCGAACGCCAAACCACAA | – | – | 574 nM | 26.1 nM |
| UGGCUACAUGAGGAUCACCCAUGUCAGGAUAUGCCGUUAAAUUAACAUCAACAUACGGGUAGAAGGGACUGCGU | 28.8 nM | 29.5 nM | – | – |
| UGGCUACAUGAGGAUCACCCAUGUCAGGAUAUGCCGUUAAAUUAACAUCAACGUACGGGUAGAAGGGACUGCGU | 24.3 nM | 23 nM | – | – |
| UGGGAGUCAGGAUAUACGAACAUGUCGCCAGAUGUCAAGGUACAUGAGGAUCACCCAUGUAGAAGGGACUAGAA | 39.4 nM | 42.1 nM | – | – |
| UGGGUUGUUGAGGAUAUCCCGACCGUCUGGUCGGGAGAAGGCAAUACAUGAGGAUCACCCAUGUCACACUUUUC | 32.2 nM | 66.5 nM | – | – |
| UGGUAAUAGGGAGGAUAUGGGAAGAUACAUGAGGAUCACCCAUGUUUAAGAAUGCCGAGAGGCAACUAGAAGGCCCUAGUACCU | – | – | 468 nM | 19.6 nM |
| UGGUACAUCGCAGGAUAUCAUGUAGAUACAUGAGGAUCACCCAUGUCGAUGGAGACAUCGGAGAUUGAGAAGGGCGAUGUACCU | – | – | 907 nM | 41.1 nM |
| UGGUACAUCGGAGGAUAUCAUGUAUAUACAUGAGGAUCACCCAUGUCGAUGGAGACAUCGGAGAUUGAGAAGGCCGAUGUACCU | – | – | 799 nM | 33.3 nM |
| UGGUACAUCGGAGGAUAUCAUGUGUAAACAUGAGGAUCACCCAUGUCGUACGAGAGUACGGAGAUUGAGAAGGCCGAUGUACCU | – | – | 88.7 nM | 16.5 nM |
| UGGUACUAGGGAGGAUAUGGGAAGAGACAUGAGGAUCACCCAUGUUUAAGAAUGCCGAGAGGCAACUAGAAGGCCCUAGUACCU | – | – | 38.8 nM | 7.42 nM |
| UGGUACUAGGGAGGAUAUGGGAAGAUACAUGAGGAUCACCCAUGUAUAAGAAUGCCGAGAGGCAACUAGAAGGCCCUAGUACCU | – | – | 10.8 nM | 5.48 nM |
| UGGUACUAGGGAGGAUAUGGGAAGAUACAUGAGGAUCACCCAUGUGUAAGAAUGCCGAGAGGCAACUAGAAGGCCCUAGUACCU | – | – | 56 nM | 6.58 nM |
| UGGUACUAGGGAGGAUAUGGGAAGAUACAUGAGGAUCACCCAUGUUUAAGAAUGCCGAGAGGCAACUAGAAGGCCCAAGUACCU | – | – | 425 nM | 18.6 nM |
| UGGUACUAGGGAGGAUAUGGGAAGAUACAUGAGGAUCACCCAUGUUUAAGAAUGCCGAGAGGCAACUAGAAGGCCCUAGUACUU | – | – | 448 nM | 20.2 nM |

| Sequence | apparent Kd [1] | apparent Kd [2] | apparent Kd [3] | apparent Kd [4] |
| --- | --- | --- | --- | --- |
| UGGUACUAGGGAGGAUAUGGGAAGAUACAUGAGGAUCACCCAUGUUUAAGAAUGCCGAGAGGCAACUAGAAGGCCCUGGUACCU | – | – | 459 nM | 17.9 nM |
| UGGUACUAGGGAGGAUAUGGGAAGAUACAUGAGGAUCACCCAUGUUUAAGAAUGCCGAGAGGCAACUAGAAGGGCCUAGUACCU | – | – | 804 nM | 280 nM |
| UGGUACUAGGGAGGAUAUGGGAAGAUACAUGAGGAUCACCCAUGUUUAAGAAUGGCGAGAGGCAACUAGAAGGCCCUAGUACCU | – | – | 271 nM | 15.6 nM |
| UGGUACUAGGGAGGAUAUGGGAAGAUACAUGAGGAUCACCCAUGUUUAAGUAUGCCGAGAGGCAACUAGAAGGCCCUAGUACCU | – | – | 1440 nM | 116 nM |
| UGGUAGGGAGGAUAUCGGAGACCAAACAUGAGGAUCACCCAUGUGCCAUCCCGUGUAUCUUGAGAAGGUUCUACCA | 14.8 nM | 23.4 nM | – | – |
| UGGUCGGAGACAGGAUAUGUGACUGCAUAGUGCACAGAAGGGUCUACAUGAGGAUCACCCAUGUCACCGACCACCAAACAACAA | – | – | 626 nM | 55.2 nM |
| UGGUGUGAAGGAUAUACAUGAGGAUCACCCAUGUAUGAGGUGUGUGUUGAGGUGGAGGGUAGAAGGUCAGGUGG | 30.1 nM | 30.6 nM | – | – |
| UGUAAGAUGCAGAAGGUGUUAGCUAGAGCUACGACAUGAGGAUCACCCAUGUACUAGAAACAGUACAAGGAUAUGCAUCUUACC | – | – | 19.6 nM | 6.43 nM |
| UGUAUGGACAGAGGAUAUACGGCUAGGAGAUACUAGCUACUAUUCCUCACAUGAGGAUCACCCAUGUAGAAGGCUGUCCAUACU | 18 nM | 145 nM | – | – |
| UGUCCAUAGCAGAAGGACAUGUAUAAUCAUGAAAACAUGAGGAUCACCCAUGUAGGAUAUGCUAUGGACUAAGAGCGAAAGCUC | 19.9 nM | 297 nM | – | – |
| UGUCCAUAGCAGAAGGCUAGAAAACAUGAGGAUCACCCAUGUCAAAAGACUAGAGGAUAUGCUAUGGACUAAGAGCGAAAGCUC | 3.97 nM | 3.81 nM | – | – |
| UGUCGGAGCAGAGGAUAUUACAUGAGGAUCACCCAUGUAUAAAGAUCAAGCUGGAAACAGCAAUGUAAGAAGGCUGCUCCGACA | 60.4 nM | 418 nM | – | – |
| UGUCGGAGCAGAGGAUAUUACAUGAGGAUCACCCAUGUAUGAAACAAUAGCUGGAAACAGCAAUGUAAGAAGGCUGCUCCGACA | 5.94 nM | 11.3 nM | – | – |
| UGUCGGAGCAGAGGAUAUUACAUGAGGAUCACCCAUGUAUGAACAAAUAGCUGGAAACAGCAAUGUAAGAAGGCUGCUCCGACA | 5.82 nM | 7.45 nM | – | – |
| UGUCGGAGCAGAGGAUAUUACAUGAGGAUCACCCAUGUAUGAACCAAUAGCUGGAAACAGCAAAGUAAGAAGGCUGCUCCGACA | 6.28 nM | 79.4 nM | – | – |
| UGUCGGAGCAGAGGAUAUUACAUGAGGAUCACCCAUGUAUGACCCAAUAGCUGGAAACAGCAAUGUAAGAAGGCUGCUCCGACA | 14.6 nM | 295 nM | – | – |
| UGUGCGUAUGUGAGGAUAUGCUGGUCCUUGGAUCAGCAGAAGGCACAUGAGGAUCACCCAUGUGGUGUCGUACG | 114 nM | 185 nM | – | – |
| UGUGCGUAUGUGAGGAUAUGCUGGUCCUUGGAUCGGCAGAAGGCACAUGAGGAUCACCCAUGUGGUGUCGUACA | 493 nM | 19.2 nM | – | – |
| UGUGCGUUGAUCUUCGAUCGGUGUACAUGAGGAUCACCCAUGUAGGAUAUUCAAAGACGCAGAUAGGAGAAGGACAUCGGAUUU | 18.8 nM | 17 nM | – | – |
| UGUGCUAUGUAGAAGGCAGAUCUGAUUCAGAUCUGAGGAUAUACAUGAGGAUCACCCAUGUUAUGCACCAGCACGAGAGUGCAU | 17.7 nM | 91.8 nM | – | – |
| UGUGUGAGACAGGAUAUGCUGGAUGAGAGGCGGGUAGAAGGGUCUACAUGAGGAUCACCCAUGUGGCCGGUUGG | 17 nM | 16.9 nM | – | – |
| UGUGUGUGGCAGGAUAUGCAGGUAAUAGGACGGGUAGAAGGGUCUACAUGAGGAUCACCCAUGUGGCCGGUUGG | 16.1 nM | 16 nM | – | – |
| UGUGUGUGGCAGGAUAUUCCGGUCGUUGGUCGGGAAGAAGGGUCUACAUGAGGAUCACCCAUGUGACCGGUUGG | 25.6 nM | 26.2 nM | – | – |
| UGUUAAUAUCGAGGAUAUGUCUAGACACAUGAGGAUCACCCAUGUAUGUGUAUAGAAGGCGAUAUUAACAGCAUGUUACAUGCC | – | – | 37.1 nM | 17.7 nM |
| UGUUACUAGUAAGGAUAUACUUGCGAUAAGCUUGUAGAAGGUACAGUCUUUUGUAUAACAUGUUUACAUGAGGAUCACCCAUGU | – | – | 9.71 nM | 8.78 nM |
| UGUUAGUAGUGAGGAUAUACAUACACCUUACAUGAGGAUCACCCAUGUUUUAAGAUUGAUAGAUAGUAGAAGGCACAUGAUGAU | – | – | 59 nM | 23 nM |
| UGUUAUUUGACAGGAUAUUGAUUGUUAAGUUUUUACAUGAGGAUCACCCAUGUUGUUCAUUCGUACAAGAAGGGUCAAGUUUUU | – | – | 72.8 nM | 27.2 nM |
